In article PMC9069315 (Acta Pharmaceutica Sinica. B, 2021):
Residue numbers refer to the chain shown, from its start. Several values for one entry are separate records, joined by “and”; a condition that tells them apart may be missing. Identical values can stand only once.

Columns and labels:
σ2 receptor [1] = molecular target: T1, σ2 receptor (Rattus norvegicus, UniProt Q5U3Y7); test: Micro-PET/CT imaging in Sprague-Dawley rats; format: in vivo; details: SD rats, CM398 10 μmol/kg 5 min before tracer, after 30 min
T1 sequence (Q5U3Y7 1-176): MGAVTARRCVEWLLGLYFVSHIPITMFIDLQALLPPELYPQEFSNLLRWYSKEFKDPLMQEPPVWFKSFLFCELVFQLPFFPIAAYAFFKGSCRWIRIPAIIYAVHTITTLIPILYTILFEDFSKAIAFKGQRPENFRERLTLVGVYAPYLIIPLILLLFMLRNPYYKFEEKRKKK
Method in brief: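 Male SD rats (200 ± 10 g, 6–7 weeks) were injected intravenously with radiotracer, and a dynamic 120-min micro-PET/CT scan followed. Scans were run at baseline or with CM398 (10 μmol/kg) blocking. Whole-brain and regional time–activity curves were expressed as SUV, n = 3 per condition for whole brain; images were summed over 30–45 min.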

[2] = In vivo metabolic stability in ICR mice; set-up: species or system mouse; details: 30 min after injection, radio-HPLC
Method in brief: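 ICR mice were injected with radiotracer (0.2 mL, 33.3 MBq). Brain and pancreas were dissected at 30 min, processed, and analysed by radio-HPLC for the intact-tracer fraction versus radioactive metabolites.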

[3] = Biodistribution in male ICR mice; format: in vivo, mouse; details: i.v.
Method in brief: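 Male ICR mice (20 ± 2 g, 4–5 weeks) received the radiotracer, and tissues were sampled at the listed times after injection. Uptake is given as percentage of injected dose per gram of tissue (% ID/g), as means ± SD, n = 5.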

σ2 receptors [4] = molecular target: T2, σ2 receptors (Mus musculus, UniProt Q8VD00); test: Blocking experiments in male ICR mice; format: in vivo; details: 30 min p.i.
T2 sequence (Q8VD00 1-176): T1 sequence (Q5U3Y7 1-176) with V4L, T5A, M26L, L33V, F71L, V105A, I118L, I127V, N136S, F169Y
Method in brief: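 Male ICR mice (20 ± 2 g, 4–5 weeks) were pre-dosed 5 min before about 280 kBq of radiotracer, with either unlabeled compound (0.1 mL, 3 μmol/kg) or CM398 (0.1 mL; 3, 5, 10 or 20 μmol/kg). Tissues were taken at 30 min p.i. Brain uptake (% ID/g) and brain-to-blood ratio were compared with unblocked controls.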

σ2 receptors [5] = molecular target: T2, σ2 receptors; test: Ex vivo autoradiography in mouse brain; details: baseline, 30 min p.i., male ICR mice
[6] = In vitro stability in saline and mouse serum; format: in vitro ADME; details: 2 h
σ2 receptor [7] = molecular target: T1, σ2 receptor; details: cited from earlier work
P-glycoprotein (P-gp) = P-glycoprotein (P-gp) (Mus musculus, UniProt P21447); test: Effect of P-gp on brain uptake; format: in vivo; details: male ICR mice
Chain of P-glycoprotein (P-gp) (P21447 whole entry): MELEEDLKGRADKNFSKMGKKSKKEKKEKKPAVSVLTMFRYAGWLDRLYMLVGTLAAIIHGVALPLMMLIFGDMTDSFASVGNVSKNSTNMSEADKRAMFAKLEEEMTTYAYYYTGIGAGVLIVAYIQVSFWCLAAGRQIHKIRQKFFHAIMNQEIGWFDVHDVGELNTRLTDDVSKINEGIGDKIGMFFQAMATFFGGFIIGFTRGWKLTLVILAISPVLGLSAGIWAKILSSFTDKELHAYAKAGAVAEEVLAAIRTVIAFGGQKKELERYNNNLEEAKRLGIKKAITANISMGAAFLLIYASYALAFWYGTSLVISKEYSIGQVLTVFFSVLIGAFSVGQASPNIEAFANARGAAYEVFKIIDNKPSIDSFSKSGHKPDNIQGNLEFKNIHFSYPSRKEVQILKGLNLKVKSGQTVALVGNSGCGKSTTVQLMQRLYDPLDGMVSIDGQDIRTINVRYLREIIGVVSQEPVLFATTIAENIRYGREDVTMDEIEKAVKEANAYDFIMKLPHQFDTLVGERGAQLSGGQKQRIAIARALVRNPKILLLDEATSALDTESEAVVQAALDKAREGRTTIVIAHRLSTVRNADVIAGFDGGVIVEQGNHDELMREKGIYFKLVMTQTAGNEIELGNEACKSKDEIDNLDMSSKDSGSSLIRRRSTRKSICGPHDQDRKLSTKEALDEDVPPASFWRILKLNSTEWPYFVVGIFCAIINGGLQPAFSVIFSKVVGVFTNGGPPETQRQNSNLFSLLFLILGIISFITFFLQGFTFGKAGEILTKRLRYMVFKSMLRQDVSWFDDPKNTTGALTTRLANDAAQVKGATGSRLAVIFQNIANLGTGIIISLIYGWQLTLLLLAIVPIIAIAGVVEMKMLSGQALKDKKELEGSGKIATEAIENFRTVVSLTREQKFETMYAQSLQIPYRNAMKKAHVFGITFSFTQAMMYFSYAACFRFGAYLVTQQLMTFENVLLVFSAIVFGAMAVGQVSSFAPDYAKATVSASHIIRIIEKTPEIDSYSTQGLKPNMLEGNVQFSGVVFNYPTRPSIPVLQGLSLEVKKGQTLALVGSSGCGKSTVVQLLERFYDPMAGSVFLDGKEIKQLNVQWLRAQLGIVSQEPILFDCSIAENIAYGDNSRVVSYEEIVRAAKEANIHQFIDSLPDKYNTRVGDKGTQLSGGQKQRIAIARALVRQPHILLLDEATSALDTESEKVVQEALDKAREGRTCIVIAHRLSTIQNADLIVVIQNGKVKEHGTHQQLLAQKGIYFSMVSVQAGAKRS
Method in brief: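 Male ICR mice (20 ± 2 g, 4–5 weeks) were given the P-gp inhibitor cyclosporine A 60 min before the radioligand. Radioactivity in brain and blood was measured and the brain-to-blood ratio derived, n = 5–8 per group, means ± SD. Groups were compared by independent two-tailed Student's t test.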

[8] = CM398 5 μmol/kg 5 min before tracer
[9] = unlabeled compound 3 μmol/kg 5 min before tracer
[10] = cyclosporine A 60 min before tracer, 2 min p.i., P < 0.05

Reduction of radiotracer accumulation in the whole-brain (micro-PET) (σ2 receptor [1]): > 60%
Parent compound fraction of radioactivity in brain [2]: ≥ 95%
Parent compound fraction of radioactivity in pancreas ([2]; n = 3): ~10%
Blood uptake ([3]; 2 min p.i.): 2.39 ± 0.36 % ID/g
Bone uptake ([3]; 2 min p.i.): 2.59 ± 0.66 % ID/g
Brain uptake ([3]; 2 min p.i.): 4.44 ± 0.59 % ID/g
Brain/Blood ratio ([3]; 2 min p.i.): 1.87 ± 0.13
Heart uptake ([3]; 2 min p.i.): 21.57 ± 1.58 % ID/g
Kidney uptake ([3]; 2 min p.i.): 18.89 ± 2.48 % ID/g
Liver uptake ([3]; 2 min p.i.): 3.24 ± 0.67 % ID/g
Lung uptake ([3]; 2 min p.i.): 108.47 ± 20.11 % ID/g
Muscle uptake ([3]; 2 min p.i.): 4.38 ± 0.99 % ID/g
Pancreas uptake ([3]; 2 min p.i.): 8.74 ± 0.29 % ID/g
Small intestine uptake ([3]; 2 min p.i.): 6.21 ± 0.81 % ID/organ
Spleen uptake ([3]; 2 min p.i.): 5.01 ± 1.80 % ID/g
Stomach uptake ([3]; 2 min p.i.): 1.21 ± 0.14 % ID/organ
Blood uptake ([3]; 15 min p.i.): 0.70 ± 0.08 % ID/g
Bone uptake ([3]; 15 min p.i.): 3.02 ± 0.45 % ID/g
Brain uptake ([3]; 15 min p.i.): 4.95 ± 0.36 % ID/g
Brain/Blood ratio ([3]; 15 min p.i.): 7.2 and 7.21 ± 1.36
Heart uptake ([3]; 15 min p.i.): 11.23 ± 0.91 % ID/g
Kidney uptake ([3]; 15 min p.i.): 18.40 ± 2.45 % ID/g
Liver uptake ([3]; 15 min p.i.): 6.13 ± 0.94 % ID/g
Lung uptake ([3]; 15 min p.i.): 36.37 ± 6.47 % ID/g
Muscle uptake ([3]; 15 min p.i.): 3.74 ± 0.33 % ID/g
Pancreas uptake ([3]; 15 min p.i.): 12.75 ± 2.12 % ID/g
Small intestine uptake ([3]; 15 min p.i.): 7.27 ± 0.88 % ID/organ
Spleen uptake ([3]; 15 min p.i.): 7.51 ± 1.17 % ID/g
Stomach uptake ([3]; 15 min p.i.): 1.52 ± 0.19 % ID/organ
Blood uptake ([3]; 30 min p.i.): 0.48 ± 0.08 % ID/g
Bone uptake ([3]; 30 min p.i.): 4.50 ± 0.38 % ID/g
Brain uptake ([3]; 30 min p.i.): 5.04 ± 0.67 % ID/g
Brain/Blood ratio ([3]; 30 min p.i.): 10.6 and 10.57 ± 1.86 and 10.57
Heart uptake ([3]; 30 min p.i.): 7.55 ± 1.30 % ID/g
Kidney uptake ([3]; 30 min p.i.): 20.61 ± 1.80 % ID/g
Liver uptake ([3]; 30 min p.i.): 8.69 ± 0.44 % ID/g
Lung uptake ([3]; 30 min p.i.): 17.93 ± 2.42 % ID/g
Muscle uptake ([3]; 30 min p.i.): 3.90 ± 0.23 % ID/g
Pancreas uptake ([3]; 30 min p.i.): 18.93 ± 2.95 % ID/g
Small intestine uptake ([3]; 30 min p.i.): 10.80 ± 0.36 % ID/organ
Spleen uptake ([3]; 30 min p.i.): 9.93 ± 1.43 % ID/g
Stomach uptake ([3]; 30 min p.i.): 1.54 ± 0.20 % ID/organ
Blood uptake ([3]; 60 min p.i.): 0.42 ± 0.05 % ID/g
Bone uptake ([3]; 60 min p.i.): 4.64 ± 1.57 % ID/g
Brain uptake ([3]; 60 min p.i.): 4.43 ± 0.39 % ID/g
Brain/Blood ratio ([3]; 60 min p.i.): 10.6 and 10.56 ± 0.83
Heart uptake ([3]; 60 min p.i.): 3.49 ± 0.62 % ID/g
Kidney uptake ([3]; 60 min p.i.): 17.40 ± 3.97 % ID/g
Liver uptake ([3]; 60 min p.i.): 10.97 ± 0.95 % ID/g
Lung uptake ([3]; 60 min p.i.): 9.95 ± 1.62 % ID/g
Muscle uptake ([3]; 60 min p.i.): 3.01 ± 0.51 % ID/g
Pancreas uptake ([3]; 60 min p.i.): 22.66 ± 3.36 % ID/g
Small intestine uptake ([3]; 60 min p.i.): 10.73 ± 1.27 % ID/organ
Spleen uptake ([3]; 60 min p.i.): 11.35 ± 2.85 % ID/g
Stomach uptake ([3]; 60 min p.i.): 1.39 ± 0.27 % ID/organ
Blood uptake ([3]; 120 min p.i.): 0.42 ± 0.03 % ID/g
Bone uptake ([3]; 120 min p.i.): 5.57 ± 0.53 % ID/g
Brain uptake ([3]; 120 min p.i.): 3.41 ± 0.13 % ID/g
Brain/Blood ratio ([3]; 120 min p.i.): 8.11 ± 0.37
Heart uptake ([3]; 120 min p.i.): 2.76 ± 0.41 % ID/g
Kidney uptake ([3]; 120 min p.i.): 12.36 ± 0.81 % ID/g
Liver uptake ([3]; 120 min p.i.): 11.9 ± 1.52 % ID/g
Lung uptake ([3]; 120 min p.i.): 7.53 ± 1.07 % ID/g
Muscle uptake ([3]; 120 min p.i.): 3.01 ± 0.27 % ID/g
Pancreas uptake ([3]; 120 min p.i.): 24.21 ± 1.57 % ID/g
Small intestine uptake ([3]; 120 min p.i.): 10.88 ± 0.38 % ID/organ
Spleen uptake ([3]; 120 min p.i.): 10.51 ± 0.37 % ID/g
Stomach uptake ([3]; 120 min p.i.): 1.22 ± 0.13 % ID/organ
Blocking effect of CM398 (5 μmol/kg), Brain (σ2 receptors [4]; [8]): 39%
Blocking effect of CM398 (5 μmol/kg), Brain/Blood (σ2 receptors [4]; [8]): 75%
Self-blocking effect, Brain (σ2 receptors [4]; [9]): 58%
Self-blocking effect, Brain/Blood (σ2 receptors [4]; [9]): 90%
Radioactivity distribution in the mouse brain (ex vivo autoradiography) (σ2 receptors [5]): widely and heterogeneously distributed
RCP after incubation (in vitro stability) ([6]; mouse serum, 37 °C): > 99%
RCP after incubation (in vitro stability) ([6]; saline, ambient temperature): > 99%
Increase in brain-to-blood ratio with cyclosporine A (P-glycoprotein (P-gp); [10]): 35%
Increase in initial brain uptake with cyclosporine A (P-glycoprotein (P-gp); [10]): 49%
Change in blood uptake with cyclosporine A (P-glycoprotein (P-gp); cyclosporine A 60 min before tracer, 2 min p.i., P > 0.05): slight increase without significance
SMILES: COc1cc2c(cc1OC)CN(CCCCn1ccc3c(OCC[18F])cccc31)C2 [[^18F]9, 1-(4-(5,6-dimethoxyisoindolin-2-yl)butyl)-4-(2-[^18F]fluoroethoxy)-1H-indole]
Ki (σ2 receptor [7]; read-out: Ki (σ2)): 1.79 ± 0.86 nM
Ki (σ1)/Ki (σ2) (σ2 receptor [7]; subtype selectivity): 207
P-gp substrate (P-glycoprotein (P-gp); cyclosporine A 50 mg/kg 60 min before tracer, 50 mg/kg): moderate P-gp substrates and moderate P-gp substrate and Yes
